Measured values reported in paper PMC3515069 (Toxicology, 2012).
pEC50: −log10 of the molar value. “Also recorded” adds a separate entry of the source. Read-outs that look alike come from different tables or passages of the source. Values belong to the compound of their own block, whether it stands above or below them.

Assays:
[1] = tested on: AhR; settings: ref Medjakovic and Jungbauer, 2008; cited from earlier work
[2] = biological target: T1, AhR (Homo sapiens, UniProt P35869); test: AhR antagonist luciferase assay; type: cell-based; settings: human HG2L6.1c3 cells, 10 μM with 10 nM TCDD
T1 sequence (P35869 11-848): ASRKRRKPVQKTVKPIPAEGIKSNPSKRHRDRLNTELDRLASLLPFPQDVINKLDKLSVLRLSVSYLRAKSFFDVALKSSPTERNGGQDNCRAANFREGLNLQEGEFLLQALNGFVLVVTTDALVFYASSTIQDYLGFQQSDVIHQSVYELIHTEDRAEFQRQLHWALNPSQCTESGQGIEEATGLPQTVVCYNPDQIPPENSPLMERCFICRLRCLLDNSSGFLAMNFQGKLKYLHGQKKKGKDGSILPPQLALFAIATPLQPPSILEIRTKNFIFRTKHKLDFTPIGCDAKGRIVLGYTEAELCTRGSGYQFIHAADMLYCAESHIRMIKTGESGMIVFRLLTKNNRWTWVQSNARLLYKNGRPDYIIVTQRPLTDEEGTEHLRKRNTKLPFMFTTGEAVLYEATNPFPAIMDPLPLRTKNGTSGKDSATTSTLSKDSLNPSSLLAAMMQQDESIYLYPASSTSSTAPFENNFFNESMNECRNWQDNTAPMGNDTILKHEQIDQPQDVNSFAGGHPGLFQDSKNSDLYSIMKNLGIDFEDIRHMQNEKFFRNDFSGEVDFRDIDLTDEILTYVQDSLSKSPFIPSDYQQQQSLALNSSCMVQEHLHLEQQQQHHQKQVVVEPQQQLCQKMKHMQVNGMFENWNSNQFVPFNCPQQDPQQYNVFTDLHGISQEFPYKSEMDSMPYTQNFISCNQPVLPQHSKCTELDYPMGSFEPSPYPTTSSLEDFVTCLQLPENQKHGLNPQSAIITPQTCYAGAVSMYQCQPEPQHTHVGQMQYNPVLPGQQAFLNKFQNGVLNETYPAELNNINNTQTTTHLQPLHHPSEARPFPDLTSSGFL

[3] = biological target: AhR (Mus musculus, UniProt P30561); test: AhR agonist luciferase induction, mouse H1L6.1c2 cells; type: cell-based; settings: 10 μM; for AhR-dependent luciferase induction, normalised to maximal TCDD response: 24 hours, 1 nM TCDD = 100%; for AhR agonist activity (in words): luciferase
How it was run: (§1)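 Mouse H1L6.1c2 (from Hepa1c1c7) and human HG2L6.1c3 (from HepG2) hepatoma lines stably carry firefly luciferase under four DREs upstream of the MMTV promoter. Cells were exposed for 24 h at 37°C to test compound (10 mM DMSO stock) in 0.1% DMSO, TCDD (mouse 1 nM, human 10 nM) or vehicle. Cells were PBS-washed and lysed, and luminescence was read. DMSO background was subtracted and values normalised to TCDD = 100%. S.D., n = 3.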

[4] = biological target: T2, AhR (Rattus norvegicus, UniProt P41738); type: cell-based; settings: rat H4IIE cells; for antagonistic effect (in words): 10 μM Chr-13 or 1 μM Chr-19 with TCDD, qRT-PCR
T2 sequence (P41738 10-853): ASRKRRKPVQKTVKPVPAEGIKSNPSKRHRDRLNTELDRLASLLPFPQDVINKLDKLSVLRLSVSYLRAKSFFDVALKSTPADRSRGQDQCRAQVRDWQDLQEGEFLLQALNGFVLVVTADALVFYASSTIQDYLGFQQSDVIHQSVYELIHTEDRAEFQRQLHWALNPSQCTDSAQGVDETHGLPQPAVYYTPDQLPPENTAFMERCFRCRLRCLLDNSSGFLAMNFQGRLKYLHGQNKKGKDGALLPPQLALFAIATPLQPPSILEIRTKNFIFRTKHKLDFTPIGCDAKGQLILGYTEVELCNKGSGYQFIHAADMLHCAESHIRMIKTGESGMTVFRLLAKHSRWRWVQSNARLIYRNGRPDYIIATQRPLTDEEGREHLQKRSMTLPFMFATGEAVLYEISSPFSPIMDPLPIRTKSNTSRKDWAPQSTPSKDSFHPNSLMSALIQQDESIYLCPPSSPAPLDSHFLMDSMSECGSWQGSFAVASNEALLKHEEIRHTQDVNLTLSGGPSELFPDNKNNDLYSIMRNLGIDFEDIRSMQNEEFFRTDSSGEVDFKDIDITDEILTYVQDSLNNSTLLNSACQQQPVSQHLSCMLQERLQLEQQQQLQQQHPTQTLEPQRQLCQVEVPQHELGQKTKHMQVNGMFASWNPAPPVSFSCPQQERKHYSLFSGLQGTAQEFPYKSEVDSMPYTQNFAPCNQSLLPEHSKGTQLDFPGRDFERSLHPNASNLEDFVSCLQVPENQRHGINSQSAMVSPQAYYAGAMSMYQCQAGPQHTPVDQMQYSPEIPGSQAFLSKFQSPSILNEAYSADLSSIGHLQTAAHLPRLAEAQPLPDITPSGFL

[5] = biological target: T2, AhR; test: CYP1A1 mRNA induction by qRT-PCR, rat H4IIE cells; settings: for concentration inducing ~20% of the maximal response of 10 nM TCDD: rat H4IIE cells, CYP1A1 mRNA
[6] = biological target: T1, AhR; test: CYP1A1 mRNA induction by qRT-PCR, human MCF-7 cells; settings: for concentration inducing ~20% of the maximal response of 10 nM TCDD: concentrations up to 100 μM
[7] = biological target: T1, AhR; type: cell-based; settings: human MCF-7 cells; for antagonistic effect (in words): 100 μM Chr-13 or 10 μM Chr-19 with TCDD
[8] = biological target: T2, AhR
[9] = biological target: T1, AhR; test: AhR agonist luciferase induction, human HG2L6.1c3 cells; type: cell-based; settings: 10 μM
How it was run: as §1

[10] = biological target: T1, AhR
[11] = biological target: T1, AhR; settings: human cells; ref Van der Heiden et al., 2007; cited from earlier work
[12] = biological target: T2, AhR; settings: rat H4IIE cells; ref Van der Heiden et al., 2007; cited from earlier work
[13] = tested on: AhR; settings: ref Ciolino and Yeh, 1999; cited from earlier work
[14] = biological target: T1, AhR; settings: MCF-7 cells, EROD analysis; ref Ciolino et al. (1999); cited from earlier work

AhR (Mus musculus, UniProt P30561), sequence (P30561 10-805 limits assumed): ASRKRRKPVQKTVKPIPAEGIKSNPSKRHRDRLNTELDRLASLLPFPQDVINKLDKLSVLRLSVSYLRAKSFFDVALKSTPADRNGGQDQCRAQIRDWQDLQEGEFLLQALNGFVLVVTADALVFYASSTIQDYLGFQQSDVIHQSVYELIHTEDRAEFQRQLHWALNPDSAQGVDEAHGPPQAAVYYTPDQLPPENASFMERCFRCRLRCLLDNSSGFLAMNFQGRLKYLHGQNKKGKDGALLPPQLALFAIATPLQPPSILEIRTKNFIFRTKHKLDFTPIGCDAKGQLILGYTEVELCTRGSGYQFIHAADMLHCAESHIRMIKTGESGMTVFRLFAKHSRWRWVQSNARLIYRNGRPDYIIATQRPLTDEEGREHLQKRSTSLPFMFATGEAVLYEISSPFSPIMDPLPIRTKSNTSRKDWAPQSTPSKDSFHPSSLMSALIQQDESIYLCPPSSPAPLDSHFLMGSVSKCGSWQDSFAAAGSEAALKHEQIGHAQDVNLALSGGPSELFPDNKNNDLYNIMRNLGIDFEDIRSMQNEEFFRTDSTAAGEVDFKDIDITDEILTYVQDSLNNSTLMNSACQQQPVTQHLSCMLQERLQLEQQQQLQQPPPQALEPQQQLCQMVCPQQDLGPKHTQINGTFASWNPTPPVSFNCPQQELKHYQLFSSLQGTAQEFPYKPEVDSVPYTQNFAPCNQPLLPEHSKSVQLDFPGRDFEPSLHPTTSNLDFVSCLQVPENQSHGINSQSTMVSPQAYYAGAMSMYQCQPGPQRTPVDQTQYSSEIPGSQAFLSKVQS
AhR (Mus musculus, UniProt P30561), sequence (P11499 whole entry partner): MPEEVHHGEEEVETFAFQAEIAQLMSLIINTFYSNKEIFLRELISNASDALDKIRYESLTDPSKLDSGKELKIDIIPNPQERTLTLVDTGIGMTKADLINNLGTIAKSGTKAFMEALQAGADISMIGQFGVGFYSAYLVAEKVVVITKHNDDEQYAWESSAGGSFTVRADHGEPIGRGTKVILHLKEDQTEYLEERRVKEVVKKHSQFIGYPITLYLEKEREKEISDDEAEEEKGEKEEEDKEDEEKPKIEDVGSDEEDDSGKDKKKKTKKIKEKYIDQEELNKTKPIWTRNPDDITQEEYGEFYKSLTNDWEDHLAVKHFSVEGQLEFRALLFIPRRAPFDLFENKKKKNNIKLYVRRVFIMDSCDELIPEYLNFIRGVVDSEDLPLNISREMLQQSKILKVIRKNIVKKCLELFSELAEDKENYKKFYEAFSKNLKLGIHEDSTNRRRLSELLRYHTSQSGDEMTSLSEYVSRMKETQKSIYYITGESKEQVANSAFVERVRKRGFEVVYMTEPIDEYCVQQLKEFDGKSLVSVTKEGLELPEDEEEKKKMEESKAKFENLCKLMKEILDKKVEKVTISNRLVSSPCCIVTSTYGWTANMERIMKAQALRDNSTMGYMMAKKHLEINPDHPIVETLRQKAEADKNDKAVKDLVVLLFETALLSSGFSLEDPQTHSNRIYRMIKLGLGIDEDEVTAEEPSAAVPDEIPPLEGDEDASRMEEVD
AhR (Mus musculus, UniProt P30561), sequence (O08915 whole entry partner): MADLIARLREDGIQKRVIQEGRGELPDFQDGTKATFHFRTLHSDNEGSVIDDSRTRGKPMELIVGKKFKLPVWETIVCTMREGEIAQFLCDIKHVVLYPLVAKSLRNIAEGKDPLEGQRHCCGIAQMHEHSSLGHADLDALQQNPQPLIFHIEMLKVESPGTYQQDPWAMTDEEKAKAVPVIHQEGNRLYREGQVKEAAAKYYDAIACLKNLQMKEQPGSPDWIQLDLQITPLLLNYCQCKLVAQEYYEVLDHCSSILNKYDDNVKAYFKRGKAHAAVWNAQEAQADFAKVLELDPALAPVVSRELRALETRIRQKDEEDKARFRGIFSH

SMILES: COc1ccc(-c2coc3cc(O)cc(O)c3c2=O)cc1 [Biochanin A]
less potent than TCDD [1]: 100 fold

AhR antagonist activity (in words) [2]: antagonised
SMILES: Nc1oc2ccccc2c(=O)c1-c1ccc(Cl)cc1 [Chr-4]

AhR-dependent luciferase induction, normalised to maximal TCDD response [3]: 50%
AhR-dependent luciferase induction, normalised to maximal TCDD response ([3]; listed as Chr 13): greater than 30%
AhR agonist activity (in words) [3]: strong agonist
background induction, % of the maximal induction ([4]; 10 μM Chr-13 added to TCDD C/R curve): ~ 25%
antagonistic effect (in words) [4]: no antagonistic effects
pEC50 [5]: 4.38
concentration inducing ~20% of the maximal response of 10 nM TCDD [5]: 10 µM
concentration inducing ~20% of the maximal response of 10 nM TCDD ([6]; human MCF-7 cells, CYP1A1 mRNA): no response was detected
reduction of the potency of TCDD ([7]; 100 μM Chr-13): 5 fold
antagonistic effect (in words) ([7]; qRT-PCR): weak antagonist
SMILES: COc1ccc2c(=O)c(-c3ccc(Cl)cc3)c(N)oc2c1 [Chr-13, 2-amino-3-(4′-chlorophenyl)-7-methoxychromen-4-one]
EC50 (95% Confidence interval) ([6]; human MCF-7 cells, CYP1A1 mRNA, 4 hours, assuming maximal response is reached): could not be obtained; also recorded: No agonistic effect
AhR antagonist activity (in words) [2]: antagonised; also recorded: strong antagonist

SMILES: COc1ccc(-c2cc3cc(Cl)ccc3oc2=O)cc1 [Chr-19, 6-Chloro-3-(4′-methoxy)phenylcoumarin]
AhR agonist activity (in words) [3]: weak agonist
antagonistic effect (in words) [4]: no shift of the TCDD curve to the right
pEC50 [8]: 5.11
more potent in rat H4IIE than in human MCF-7 cells [8]: approximately 20 fold
concentration inducing ~20% of the maximal response of 10 nM TCDD [5]: 1 µM
concentration inducing ~20% of the maximal response of 10 nM TCDD ([6]; human MCF-7 cells, CYP1A1 mRNA): 10 µM
AhR agonist activity (in words) [9]: induced significant levels; also recorded: weak agonist
pEC50 [10]: 3.85
AhR antagonist activity (in words) [2]: antagonised; also recorded: antagonist
reduction of the potency of TCDD ([7]; 10 μM Chr-19): 3 fold
antagonistic effect (in words) ([7]; qRT-PCR): weak antagonist
reduction of the response to 10 nM TCDD ([7]; qRT-PCR, 10 μM): 10%

SMILES: Clc1cc2c(cc1Cl)Oc1cc(Cl)c(Cl)cc1O2 [TCDD, 2,3,7,8-tetrachlorodibenzo-p-dioxin, reference compound]
pEC50 [5]: 9.95
pEC50 [6]: 9.18
potency lower in human MCF-7 than in rat H4IIE cells ([6]; ratio of CYP1A1 mRNA EC50s, p<0.0001): 6 fold

SMILES: O=c1cc(-c2ccccc2)oc2cc(O)cc(O)c12 [chrysin]
AhR activity (in words) [11]: partial agonist
AhR antagonistic effect (in words) [12]: no antagonistic effects

SMILES: O=c1c(O)c(-c2ccccc2)oc2cc(O)cc(O)c12 [galangin]
AhR activity (in words) [13]: AhR antagonist

SMILES: O=c1c(O)c(-c2ccc(O)cc2)oc2cc(O)cc(O)c12 [kaempferol]
AhR activity (in words) [14]: antagonist

SMILES: O=c1c(O)c(-c2ccc(O)c(O)c2)oc2cc(O)cc(O)c12 [quercetin, Quercetin]
AhR activity (in words) [14]: AhR agonist
